WT yeast gro inh: growth inhibition of WT strain, primary screen, mitochondrial fusion inhibitor project, WT and mutant strains, chemical genetic; mitochondrial fusion phenotypic screen; inhibition, % at 10 µM; hit rate 2.1% among 190,000; in the data active = inhibition above about 58%; tested in S. cerevisiae
MT stabilize HCS: microtubule stabilizers in HeLa cells, primary screen, imaging, high-content imaging | HeLa tubulin immunostaining HCS, 24 h; share of cells brighter than vehicle mean+2SD | % tubulin-high responders, % at 10 µM | hit rate 0.83% among 200,000;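 active = plate Z-score above 3 for both tubulin-high and condensed-nucleus cell shares, with cell loss under 80%, at 10 µM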;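 also: anti alpha tubulin signal scored within the nucleus-defined area of each cell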
Cl transport mod: KCC2 cotransporter modulators, thallium flux, primary screen, cell-based, HEK293 KCC2, FluoZin-2 fluorescence, MLSMR; KCC2 cells, thallium flux FluoZin-2 fluorescence; B-score of Tl+ flux slope (higher = more flux/activation; lower = inhibition) at 10 µM; hit rate 2.2% among 190,000; Solute carrier family 12 member 5 (Homo sapiens), Q9H2X9;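 active = thallium flux slope and its plate-corrected score both differing from the plate sample mean at a set confidence after two filtering rounds, in either direction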;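 also: slope of fluorescence scaled to starting intensity during 10 to 20 s after thallium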
Target sequence (Q9H2X9 whole entry, looked up): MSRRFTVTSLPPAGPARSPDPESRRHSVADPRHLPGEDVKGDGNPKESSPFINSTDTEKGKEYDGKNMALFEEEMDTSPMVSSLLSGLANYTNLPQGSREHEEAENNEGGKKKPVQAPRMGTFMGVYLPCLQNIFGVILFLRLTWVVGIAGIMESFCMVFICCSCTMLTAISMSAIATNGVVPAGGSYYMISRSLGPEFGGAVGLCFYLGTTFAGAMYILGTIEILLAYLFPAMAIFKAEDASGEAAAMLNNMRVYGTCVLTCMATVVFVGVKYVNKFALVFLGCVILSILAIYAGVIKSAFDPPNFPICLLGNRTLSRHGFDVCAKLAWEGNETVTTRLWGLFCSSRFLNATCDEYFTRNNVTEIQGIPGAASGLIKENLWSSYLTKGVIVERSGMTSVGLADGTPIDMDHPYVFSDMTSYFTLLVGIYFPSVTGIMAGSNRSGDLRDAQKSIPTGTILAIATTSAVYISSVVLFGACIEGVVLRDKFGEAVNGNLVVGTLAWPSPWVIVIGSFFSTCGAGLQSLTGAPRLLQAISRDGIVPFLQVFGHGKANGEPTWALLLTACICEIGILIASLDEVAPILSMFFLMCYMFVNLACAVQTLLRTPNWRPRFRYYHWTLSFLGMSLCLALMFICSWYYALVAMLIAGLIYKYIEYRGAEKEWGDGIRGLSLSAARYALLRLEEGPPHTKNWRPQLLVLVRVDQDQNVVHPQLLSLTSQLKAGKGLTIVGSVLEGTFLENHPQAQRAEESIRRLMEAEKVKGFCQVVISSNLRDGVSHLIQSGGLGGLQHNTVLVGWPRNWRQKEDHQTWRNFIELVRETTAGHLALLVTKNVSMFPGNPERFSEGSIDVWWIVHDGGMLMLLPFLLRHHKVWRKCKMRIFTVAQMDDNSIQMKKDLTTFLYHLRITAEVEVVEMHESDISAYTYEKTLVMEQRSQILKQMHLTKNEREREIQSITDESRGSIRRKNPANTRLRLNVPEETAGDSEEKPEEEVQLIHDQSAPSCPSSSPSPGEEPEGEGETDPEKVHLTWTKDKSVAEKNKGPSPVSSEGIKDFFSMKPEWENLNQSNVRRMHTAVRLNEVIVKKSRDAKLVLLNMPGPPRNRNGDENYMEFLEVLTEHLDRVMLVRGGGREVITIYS
bCat nuc transl: modulators of beta-catenin nuclear translocation, primary screen, imaging, HeLa cells, immunofluorescence, high-content. hit rate 0.3% among 190,000. AID 1665, 2009. nuclear translocation activity, % at 5 µM;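 active = nuclear translocation activity above 50% at 5 µM, with a well cell count of 50 or more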;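 also: per-cell ratio of nuclear to cytoplasmic median beta-catenin stain intensity; plate controls were DMSO negative control for no effect and GSK-3 inhibitor IX positive control for full effect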
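Test system: HeLa cells, endogenous beta-catenin; Compound: single 5 µM dose plus 0.02–20 µM confirmation series; Times: compound exposure 24 h at 37°C; Signal: fluorescence imaging of beta-catenin antibody stain plus DAPI; Read-out: % activation, nuclear-to-cytoplasmic median beta-catenin signal ratio per cell.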
Pf gametocyte: late stage P. falciparum gametocyte viability inhibitors, primary screen, ATP luminescence, HTS; P. falciparum stage V gametocytes, 24 h; inhibition, % at 10.9 µM; hit rate 0.065% among 150,000; AID 743093, 2013;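 active = inhibition above the mean plus 3 SD of compounds within the control limits, set per campaign, cut at about 38% in these data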;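 also: 0% = DMSO wells and 100% = medium only without gametocytes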
Active calls of the source: *; . = no result shown. Only some compounds are listed: those with a hit (about 4% of all), similar ones and a draw of the others.

SMILES	WT yeast gro inh	MT stabilize HCS	Cl transport mod	bCat nuc transl	Pf gametocyte
COc1ccc(CN(C(=O)c2ccco2)c2ccc(C)c(C)c2)cc1	39	16*	-1.9	19	-15
COc1ccc(N/N=C(\C=N\O)C(=O)c2ccc(OC)cc2)cc1	2	38*	.	.	9
O=C(Nc1ccc(Cl)cc1)c1ccc2c(c1)OCO2	80*	1	1.2	-1	.
O=C(NCC(=O)c1ccccc1)OCc1ccc([N+](=O)[O-])cc1	.	.	.	.	11
Cc1ccc(/C=N/Nc2cc(C)nc(NCc3ccccc3)n2)cc1	.	.	0.059	0	11
CC(C)Oc1cccc(C(=O)NC(=S)N2CCN(c3ccc(C(F)(F)F)cc3[N+](=O)[O-])CC2)c1	48	3	18*	-1	6
CCOC(=O)c1c2ccc(OCC(=O)N/N=C/c3ccccc3C(F)(F)F)cc2n2ccccc12	2	33*	.	-7	.
CCOC(=O)C1(Cc2ccc(OC)cc2)CCN(C(=O)c2cccc3nccnc23)CC1	-6	3	.	-1	12
O=C(Cn1cc(CCO)nn1)N1CCNCC1	-7	3	0.11	-1	9
Cc1ccc(S(=O)(=O)c2c(C)nn(C(C)(C)C)c2OC(=O)C2CCCC2)cc1	72*	4	1.8	-2	-3
COc1ccc(OCC(O)CNCc2ccco2)cc1 (stereo unspecified)	72*	5	0.3	2	.
CC(C)(C)NC(=O)COc1ccccc1C#N	-3	4	-0.083	-6	-6
CCN(CC)c1ccc(/C=N/N=C(N)N)c(O)c1	15	7	0.2	77*	15
Cc1cccc(NC(=S)Nc2cccc(C)n2)n1	.	.	0.013	-2	.
CCCC[n+]1c(-c2ccc(Cl)cc2Cl)csc1Nc1ccccc1	68*	2	0.068	-2	.
COC(=O)C(C(=O)NCC1CCCO1)C1CCCC1 (stereo unspecified)	-3	1	-0.65	4	-17
CC1CCN(c2ccc(NC(=S)NC(=O)c3ccco3)cc2)CC1	21	1	25*	-1	.
C(=N\N1CCN(C2c3ccccc3-c3ccccc32)CC1)/c1ccncc1	68*	4	.	-2	-3
C/C(=N/NC(=O)c1ccco1)c1ccc(NC(=O)c2ccc(F)cc2)cc1	-9	4	-0.72	-2	.
O=C(N/N=C\c1cc(Br)c(Br)o1)c1cncc(Br)c1	4	3	16*	1	25
Cc1ccc(OC(C)C(=O)N=Nc2c(O)[nH]c3ccc([N+](=O)[O-])cc23)cc1 (stereo unspecified)	20	16*	-1.7	-1	5
Cc1nc2ccccc2n1/N=C/c1ccc([N+](=O)[O-])s1	80*	10*	0.64	5	-11
O=C(COc1ccccc1)Nc1ccccc1Oc1ccccc1	62*	3	0.24	0	2
COC(=O)C1SCC2C(=O)N(Cc3ccc(Cl)c(Cl)c3)CC(=O)N21 (stereo unspecified)	4	5	2.3	-2	12
O=C(NC1CCc2ccccc21)c1cc(COc2ccc(F)cc2F)on1 (stereo unspecified)	24	2	.	2	13
SMILES	WT yeast gro inh	MT stabilize HCS	Cl transport mod	bCat nuc transl	Pf gametocyte
CCc1cc2c(SCC(=O)O)ncnc2s1	8	3	.	.	.
CC(C)C(=O)Nc1ncc(Cc2ccccc2Cl)s1	-2	2	0.078	-1	17
COc1ccc(-c2[nH]ncc2CN2CCCC2c2nonc2C)c(F)c1 (stereo unspecified)	13	2	1.1	2	39*
COc1cccc(Nc2nc(-c3cccs3)nc3ccccc23)c1	66*	2	0.17	2	10
Cc1ccc(CNC(=O)CCNC(=O)c2ccco2)cc1	95*	2	0.053	0	.
CC(C)c1ccc(S(=O)(=O)c2ccc(NN)cc2)cc1	69*	4	-0.87	-3	-4
Cc1c(C)n(Cc2ccccc2)c2ccc(C(=O)OCCCN(C)C)cc12	87*	3	-0.34	1	10
Cn1c(-c2ccc3c(c2)OCO3)cnc1NCc1cccc(O)c1	-13	3	-0.69	3	-3
CNc1oc(-c2ccc(Cl)cc2)nc1P(=O)(c1ccccc1)c1ccccc1	62*	3	-0.87	0	-14
